Measured values from ChEMBL document CHEMBL1129380, “Synthesis, activity, and molecular modeling of a new series of tricyclic pyridazinones as selective aldose reductase inhibitors” (J Med Chem, 1996).

Assays:
[1] = target: Sorbitol dehydrogenase (Ovis aries) (UniProt P07846); experiment: Inhibition of sorbitol dehydrogenase from sheep liver (40 U/mg of protein); settings: concentration not given here
[2] = target: Aldo-keto reductase family 1 member B1 (Bos taurus) (UniProt P16116); experiment: (§1) Evaluated for inhibition of Aldose reductase 2
Summary of the method: (§2)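 Calf lens ALR2, partially purified by DE-52 (6.5 mU/mg), at 3.5 mU/mL. Assay at 37 °C with 4.7 mM D,L-glyceraldehyde and 0.11 mM NADPH in 0.25 M sodium phosphate, pH 6.8, with 0.38 M ammonium sulfate. Inhibitor in DMSO (1% final). A340 decrease corrected by a no-substrate blank.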

[3] = target: T1, Glutathione reductase, mitochondrial (Homo sapiens) (UniProt P00390); experiment: (§3) Inhibition of glutathione reductase; settings: Saccharomyces cerevisiae; concentration not given here
T1 sequence (whole entry): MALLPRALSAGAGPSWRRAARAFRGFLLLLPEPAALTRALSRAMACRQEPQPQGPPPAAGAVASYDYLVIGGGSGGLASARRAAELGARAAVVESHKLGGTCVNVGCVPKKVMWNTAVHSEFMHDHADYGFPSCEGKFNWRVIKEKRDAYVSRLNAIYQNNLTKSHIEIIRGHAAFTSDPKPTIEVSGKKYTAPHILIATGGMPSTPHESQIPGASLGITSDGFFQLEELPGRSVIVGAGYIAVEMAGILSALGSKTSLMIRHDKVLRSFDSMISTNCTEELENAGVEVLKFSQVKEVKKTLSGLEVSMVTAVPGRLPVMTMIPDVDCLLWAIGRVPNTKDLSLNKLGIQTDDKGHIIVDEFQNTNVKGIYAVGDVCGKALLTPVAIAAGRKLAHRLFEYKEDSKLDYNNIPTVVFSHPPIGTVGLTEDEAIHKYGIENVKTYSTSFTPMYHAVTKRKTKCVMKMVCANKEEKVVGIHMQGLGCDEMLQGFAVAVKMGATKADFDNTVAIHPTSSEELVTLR

[4] = target: Sorbitol dehydrogenase (Ovis aries) (UniProt P07846); experiment: Inhibition of sorbitol dehydrogenase from sheep liver (40 U/mg of protein)
Bos taurus = organism: Bos taurus; experiment: Inhibition of Aldehyde reductase 1; set-up: concentration or dose not given beside the values; settings: concentration not given here
Summary of the method: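 Partially purified bovine kidney ALR1 (ammonium sulfate fractionation plus DEAE-52 batch step, 11.3 mU/mg), at 3.5 mU/mL. Assay at 37 °C with 20 mM D-glucuronate and 0.12 mM NADPH in 0.1 M sodium phosphate, pH 7.2. Inhibitor added in DMSO, kept at 1%. NADPH oxidation read at 340 nm against a substrate-free blank. IC50 from the log dose–inhibition curve, duplicates.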

[5] = target: Aldo-keto reductase family 1 member B1 (Bos taurus, UniProt P16116); experiment: as §1
Summary of the method: as §2

[6] = target: T1, Glutathione reductase, mitochondrial (Homo sapiens); experiment: Inhibition of glutathione reductase at 138 uM; settings: Saccharomyces cerevisiae
[7] = target: T2, Glutathione reductase, mitochondrial (Homo sapiens, UniProt P00390); experiment: as §3; set-up: species or system Saccharomyces cerevisiae
T2 sequence (P00390 whole entry): T1 sequence (whole entry)

[8] = target: T1, Glutathione reductase, mitochondrial (Homo sapiens); experiment: Inhibition of glutathione reductase at 149 uM; settings: Saccharomyces cerevisiae

Sequence of Sorbitol dehydrogenase (Ovis aries) (P07846 whole entry, looked up): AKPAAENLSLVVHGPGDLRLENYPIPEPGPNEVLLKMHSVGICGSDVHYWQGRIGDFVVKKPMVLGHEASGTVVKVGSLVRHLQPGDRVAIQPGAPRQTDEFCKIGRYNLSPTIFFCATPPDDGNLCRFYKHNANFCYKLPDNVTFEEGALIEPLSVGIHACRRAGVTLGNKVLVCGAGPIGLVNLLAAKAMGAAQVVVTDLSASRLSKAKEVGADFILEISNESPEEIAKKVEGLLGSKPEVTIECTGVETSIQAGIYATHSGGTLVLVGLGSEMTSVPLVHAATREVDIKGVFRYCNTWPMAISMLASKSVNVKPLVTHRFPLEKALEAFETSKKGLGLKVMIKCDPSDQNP

Structure (SMILES) | IC50 [4] | inhibition (Bos taurus) | IC50 [5] | also measured
COc1ccc2c(C(=S)N(C)CC(=O)O)cccc2c1C(F)(F)F [TOLRESTAT] |  |  |  | inhibition [1]: 16.4%
O=C1NC(=O)[C@@]2(CCOc3ccc(F)cc32)N1 [SORBINIL] | No inhibition |  |  | 
O=C(O)Cn1nc2c(cc1=O)CCc1ccccc1-2 | No inhibition |  | 12.6 µM | inhibition [6]: 4.2%
COc1cc2c(cc1OC)-c1nn(CCCC(=O)O)c(=O)cc1CC2 | No inhibition | 10.1% | 7.56 µM | 
O=C(O)c1c(O)nnc2c1Cc1ccccc1-2 | No inhibition | 0% |  | Inhibition [7]: 12.3%; inhibition [2]: 5.3%
O=C(O)CCCn1nc2c(cc1=O)CCc1ccccc1-2 | No inhibition |  | 11.4 µM | 
O=C(O)c1c2c(n[nH]c1=O)-c1ccccc1CC2 |  |  |  | Inhibition [7]: 18.9%
O=C(O)Cn1nc2c(cc1=O)Cc1ccccc1-2 | No inhibition |  |  | inhibition [2]: 35.8%; inhibition [3]: 9.4%
Cc1cc(C)c2c(c1)-c1nn(CCCC(=O)O)c(=O)cc1CC2 | No inhibition | 22.1% | 17.4 µM | 
COc1cc2c(cc1OC)-c1nn(CC(=O)O)c(=O)cc1CC2 | No inhibition | 11.3% | 114 µM | 
Cc1cc(C)c2c(c1)C1=NN(CC(=O)O)C(=O)CC1CC2 (stereo unspecified) |  | 21.8% | 63.5 µM | 

Continued, in another order:

IC50 [4] | inhibition (Bos taurus) | IC50 [5] | Structure (SMILES) | also measured
No inhibition |  |  | O=C(O)Cn1nc2c(c(C(=O)O)c1=O)Cc1ccccc1-2 | inhibition [2]: 32.4%; inhibition [3]: 22.3%
 | 10.3% |  | O=C(O)Cn1nc2c(c(C(=O)O)c1=O)CCCc1ccccc1-2 | inhibition [2]: 12.1%
No inhibition | 8% | 162 µM | COc1cc2c(cc1OC)-c1nn(CCC(=O)O)c(=O)cc1CC2 | 
No inhibition | 15.1% | 76.2 µM | O=C(O)Cn1nc2c(cc1=O)CCCc1ccccc1-2 | 
No inhibition | 8.3% |  | O=C(O)c1c(O)nnc2c1CCc1ccccc1-2 | inhibition [2]: 9.9%
No inhibition |  | 33 µM | O=C(O)Cn1nc2c(c(C(=O)O)c1=O)CCc1ccccc1-2 | inhibition [3]: 23.7%
No inhibition |  | 51.5 µM | Cc1cc(C)c2c(c1)-c1nn(CCC(=O)O)c(=O)cc1CC2 | 
 | 6.8% |  | O=C(O)c1c2c(n[nH]c1=O)-c1ccccc1CCC2 | inhibition [2]: 13.2%
No inhibition |  | 6.44 µM | Cc1cc(C)c2c(c1)-c1nn(CC(=O)O)c(=O)cc1CC2 | 
No inhibition | 32.7% | 133 µM | O=C(O)CCn1nc2c(cc1=O)CCc1ccccc1-2 | 
No inhibition | 44.1% | 26.4 µM | COc1cc2c(cc1OC)-c1nn(CC(=O)O)c(=O)cc1C2 | inhibition [8]: 11.2%
